Rows were chosen to be rich in hits. Some 3.3% of all compounds tested hit in one or more screens of this group.
PMI act = activators of human phosphomannose isomerase; purified human PMI, coupled resazurin fluorescence, 20 min; stronger effect = higher value; 1 = vehicle control, 0 substrate-free wells; activation factor at 20 µM; actives 0.005% (n = 190,000); AID 1214;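 active means activation factor of 2 or more at 20 µM, relative to plate controls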
ABCB1 block = blocks JC-1 efflux by human ABCB1 transporter; AID 1326; CCRF-Adr cells, flow cytometry; actives 0.067% (n = 190,000); inhibition, % at 6.6 µM; in the data active means inhibition above about 40%;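 further: 0% = vehicle and 100% = reference inhibitor; higher value means more JC-1 retained so stronger ABCB1 efflux block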
ABCG2 inh = inhibitors of human ABCG2 transporter, ABCB1 counter-screen; Q9UNQ0; IgMXP3 cells, JC-1 efflux, flow cytometry; inhibition, % at 6.6 µM; actives 0.1% (n = 190,000); AID 1325;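 active means inhibition above 80%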;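 further: 0% = DMSO and 100% = nicardipine control wells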
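Incubation: cells with compound and JC-1, 10 min at 25 °C, rotating, no wash / Test system: IgMXP3 (ABCG2) plus far-red-tagged CCRF-Adr (ABCB1) cells / Compound dosing: one concentration, 6.6 µM final / Also added: JC-1 fluorescent substrate / Evaluation: efflux inhibition in percent versus controls / Detection: flow cytometry, 530 nm JC-1 signal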
PMI act hi M6P = increases human PMI activity with near-saturating mannose 6-phosphate | P34949 | coupled PMI enzyme assay, resazurin fluorescence, 20 min; stronger effect = higher value; 1 = untreated enzyme, 0 = substrate-free blank | activation factor at 20 µM | actives 0.34% (n = 190,000) | AID 1216;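 active means activation factor of 2 or more at 20 µM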
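Test system – human PMI in coupled enzyme assay · Timing – 20 min incubation at room temperature · Detection – Diaphorase-driven resazurin-to-resorufin fluorescence, excitation 544, emission 590 nm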
ROMK mod = human ROMK K+ channel modulation, primary screen. Tet-inducible ROMK, thallium flux fluorescence; actives lie on both sides. B-score at 10 µM. actives 2% (n = 130,000);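 active means signal ratio slope over the read window, or its plate-corrected B-score, at least 3 SD from the plate mean, either direction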;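 further: B-score of the F/F0 ratio slope over 7 to 12 s after thallium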
Target sequence (P48048 whole entry, looked up): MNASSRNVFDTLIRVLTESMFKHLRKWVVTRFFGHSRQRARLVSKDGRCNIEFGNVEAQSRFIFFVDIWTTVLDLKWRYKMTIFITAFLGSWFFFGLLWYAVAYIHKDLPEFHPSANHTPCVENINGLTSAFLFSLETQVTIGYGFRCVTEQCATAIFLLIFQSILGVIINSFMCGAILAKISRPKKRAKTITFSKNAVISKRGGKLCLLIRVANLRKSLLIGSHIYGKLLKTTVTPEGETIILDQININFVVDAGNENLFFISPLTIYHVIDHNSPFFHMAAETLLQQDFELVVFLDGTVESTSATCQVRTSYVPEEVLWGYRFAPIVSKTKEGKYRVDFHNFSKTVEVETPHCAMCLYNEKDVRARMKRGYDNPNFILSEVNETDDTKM
Cl transport mod = modulates chloride dependent transport by human KCC2; actives 2.2% (n = 190,000); AID 1456; KCC2 cells, thallium flux FluoZin-2 fluorescence; B-score of Tl+ flux slope (higher = more flux/activation; lower = inhibition) at 10 µM; Q9H2X9;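 active means thallium flux slope and its plate-corrected score both differing from the plate sample mean at a set confidence after two filtering rounds, in either direction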;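 further: slope of fluorescence scaled to starting intensity during 10 to 20 s after thallium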
KCC2 secondary = confirmation of human KCC2 transport modulators | AID 1713 | HEK293-KCC2, thallium flux, FluoZin2 fluorescence; stronger effect = higher value | normalised thallium flux (F/F0 slope) at 10 µM | shares compounds with Cl transport mod | actives 15% (n = 3,700);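 active means thallium flux slope above the same plate's solvent-only control mean plus 3 SD; inconclusive means the two replicate wells disagree; inactive means no significant difference from solvent-only control wells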
KCC2 bumet counter = thallium flux despite bumetanide block in KCC2 cells, secondary assay 3; shares compounds with Cl transport mod; HEK293-KCC2 + bumetanide/ouabain, thallium flux FluoZin2; stronger effect = higher value; normalized thallium flux at 10 µM; actives 49% (n = 3,700);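 active means thallium entry rate above the same plate's blocked-transporter control wells by more than 3 SD; inconclusive means the two repeat wells disagree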;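 further: raw slope of fluorescence over initial fluorescence between 10 and 20 s after thallium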
KCC2 secondary2 = confirmation of human KCC2 transport modulators; shares compounds with Cl transport mod; HEK293-KCC2, thallium flux FluoZin2 fluorescence; actives lie on both sides; F/F0 rise rate, 10–20 s post-thallium; normalized thallium flux at 10 µM; actives 23% (n = 3,700); AID 1715;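 active means thallium flux slope more than 3 SD above or below the plate's solvent-only control mean, mostly below; inconclusive means the two repeat wells disagreed; inactive means no significant shift from solvent-only controls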;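 further: raw slope with 0.1% DMSO as baseline and bumetanide as block control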
HEK counter1 = counter-screen for KCC2 modulators: effect in parental HEK293 cells. shares compounds with Cl transport mod. thallium flux FluoZin2, ouabain; baseline-ratio fluorescence slope, 10–20 s after thallium. thallium flux rate (normalised fluorescence) at 10 µM. actives 46% (n = 3,700);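 active means thallium flux rate significantly above the same plate's solvent-only control wells, beyond their mean plus 3 SD; inconclusive means the two replicate wells gave conflicting results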
KCC2 retest ouab = confirmation of human KCC2 modulators with ouabain; raw Tl+ flux slope (below DMSO = inhibition, above = activation) at 10 µM; actives 48% (n = 3,700); HEK293-KCC2, thallium flux FluoZin2 fluorescence; bidirectional: low = inhibitor, high = activator; shares compounds with Cl transport mod;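 active means thallium flux slope beyond 3 SD from same-plate DMSO control mean in most replicates, usually higher, sometimes lower; inconclusive means repeat tests gave conflicting results; inactive means no significant difference from controls in most replicates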;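 further: slope of initial-normalized fluorescence between seconds 10 and 20 after thallium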
HEK counter2 = counter-screen for KCC2 modulators: effect in parental HEK293 cells. thallium flux slope at 10 µM. actives 33% (n = 3,700). shares compounds with Cl transport mod. thallium flux FluoZin-2 fluorescence slope;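 active means thallium flux slope above the same plate's solvent-control mean plus 3 SD in both duplicate wells; inconclusive means duplicate wells that disagreed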;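 further: run without ouabain in cells lacking the KCC2 cotransporter; slope of fluorescence scaled to its starting value between 10 and 20 s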
An asterisk follows results filed as active; ? = inconclusive; . = no result shown.

SMILES	PMI act	ABCB1 block	ABCG2 inh	PMI act hi M6P	ROMK mod	Cl transport mod	KCC2 secondary	KCC2 bumet counter	KCC2 secondary2	HEK counter1	KCC2 retest ouab	HEK counter2
O=C1NC2(CCCCC2)NN1c1ccccc1	0.9	0	0	1	-0.35	-0.059	.	.	.	.	.	.
COc1ccc(N(Cc2nnc3n2CCCCC3)C(=O)Nc2ccccc2)cc1	1.2	0	0	0.9	-0.2	0.17	.	.	.	.	.	.
O=c1c2cc(Br)ccc2nc(-c2ccc([N+](=O)[O-])cc2)n1O	1	0	6	1.2	1.1	72*	0.05*	0.11*	0.058*	0.053*	0.069*	0.027*
Cc1ccc(-n2c(CNc3ccc(C)c(Cl)c3)n[nH]c2=S)cc1	0.8	0	0	0.9	0.31	3.5*	0.0094	0.084*	0.032	0.011*	0.028	?
O=C(CSc1cccc2cccnc12)Nc1ccc(S(=O)(=O)N2CCOCC2)cc1	.	.	.	.	.	9.6*	0.006	0.02*	0.028	0.016*	?	0.013*
S=c1[nH]nc(CCc2ccc(Cl)cc2)o1	1.1	-1	-5	1.1	.	-7.8*	0.01	0.007	0.023*	0.0074	0.04*	0.01
O=C1CC(C(=O)Nc2cc(Cl)ccc2Cl)n2ncnc2N1 (centres undefined)	1.1	1	4	1.1	0.45	-0.097	.	.	.	.	.	.
CCc1cc2cc(C)cc(C)c2nc1SCC(=O)NNC(=O)c1ccco1	0.8	0	6	0.9	-0.84	1.9	.	.	.	.	.	.
CN(C(=O)CSc1ncnc2sc(-c3ccccc3)cc12)C1CCS(=O)(=O)C1 (centres undefined)	1.1	0	1	1	0.54	138*	0.0077	0.11*	0.11*	0.11*	0.1*	0.11*
CN(C)S(=O)(=O)c1cc(NC(=O)CSc2ncc(C(F)(F)F)cc2Cl)ccc1Cl	0.9	0	-1	0.9	-0.57	50*	0.0078	0.0047	?	0.0075	0.019	0.011
CCN(CC)c1ccc2c(C)c(Cl)c(=O)oc2c1	1	1	20	1	-1.8	1.1	.	.	.	.	.	.
S=c1[nH]nc(-c2ccco2)n1/N=C/c1ccc(Cl)cc1	0.9	0	-2	0.8	0.76	4.1*	0.015*	0.15*	0.032	0.053*	0.074*	0.013*
Cc1cc(NCCO)c2cc(O)ccc2n1	0.9	0	1	1	-0.14	-0.066	.	.	.	.	.	.
O=C(NCc1ccccn1)c1cc(S(=O)(=O)N2CCN(c3ccccc3)CC2)ccc1Cl	1.1	2	2	0.9	-1.1	.	0.0067	0.0042	0.026*	0.0076	?	0.011
O=C(c1cccs1)c1ccc(-c2cccs2)s1	1	-1	0	1	0.94	.	.	.	.	.	.	.
CCCCn1c(NC(=O)C2CCCCC2)nc2ccccc21	1	0	2	1.1	-0.36	1.5	.	.	.	.	.	.
CC1(C)CC(=O)CC(=Nc2ccc(C(=O)O)cc2)C1	1	0	-1	0.9	-0.18	-1.5	.	.	.	.	.	.

Screens: PubChem BioAssay, several laboratories
